The source of these data is ChEMBL document CHEMBL3739387, “Discovery and SAR of Novel and Selective Inhibitors of Urokinase Plasminogen Activator (uPA) with an Imidazo[1,2-a]pyridine Scaffold” (J Med Chem, 2015).

pIC50, pKi: −log10 of the molar value. Activity calls are given as the source filed them. The rule behind the calls is not given here. A value given as a limit tells only on which side of the number the result lay.

Experiment [1] addresses T1, Urokinase-type plasminogen activator (Homo sapiens, UniProt P00749). The experiment can be described thus: Inhibition of human uPA.
Experiment [2] is described as follows: Inhibition of bovine pancreatic trypsin using Nalpha-benzoyl-D,L-Arg-pNA-HCl as substrate measured for 5 mins by spectrophotometric assay. The arrangement: species or system Bos taurus.
The target of experiment [3] is T1, Urokinase-type plasminogen activator. The experiment can be described thus: Inhibition of human uPA using pyro-Glu-Gly-Arg-pNA as substrate assessed as para-nitroaniline release from substrate measured for 5 mins by spectrophotometric assay.
For experiment [4], the species on record is Homo sapiens. The experiment can be described thus: Selectivity index, ratio of IC50 for recombinant human tPA to IC50 for human uPA.
Experiment [5] deals with T1, Urokinase-type plasminogen activator. The experiment can be described thus: Tight binding inhibition of human uPA using pyro-Glu-Gly-Arg-pNA as substrate assessed as para-nitroaniline release from substrate measured for 5 mins by spectrophotometry based enzyme kinetics assay.
Experiment [6] is filed under the species Homo sapiens. Kind of experiment: Selectivity index, ratio of IC50 for human plasma plasmin to IC50 for human uPA.
Experiment [7] is filed under the species Homo sapiens. The experiment can be described thus: Selectivity index, ratio of IC50 for human plasma kallikrein to IC50 for human uPA.
The species named for experiment [8] is Homo sapiens. The experiment can be described thus: Selectivity index, ratio of IC50 for purified human factor 10a to IC50 for human uPA.
Experiment [9] concerns the target T1, Urokinase-type plasminogen activator. The experiment can be described thus: Reversible inhibition of human uPA using pyro-Glu-Gly-Arg-pNA as substrate assessed as para-nitroaniline release from substrate measured for 5 mins by spectrophotometry based enzyme kinetics assay.
The target in experiment [10] is T2, Tissue-type plasminogen activator (Homo sapiens, UniProt P00750). The experiment can be described thus: Inhibition of recombinant human tPA using H-D-Ile-Pro-L-Arg-pNA-2HCl as substrate measured for 5 mins by spectrophotometric assay.
Target sequence in this assay (P00750 whole entry): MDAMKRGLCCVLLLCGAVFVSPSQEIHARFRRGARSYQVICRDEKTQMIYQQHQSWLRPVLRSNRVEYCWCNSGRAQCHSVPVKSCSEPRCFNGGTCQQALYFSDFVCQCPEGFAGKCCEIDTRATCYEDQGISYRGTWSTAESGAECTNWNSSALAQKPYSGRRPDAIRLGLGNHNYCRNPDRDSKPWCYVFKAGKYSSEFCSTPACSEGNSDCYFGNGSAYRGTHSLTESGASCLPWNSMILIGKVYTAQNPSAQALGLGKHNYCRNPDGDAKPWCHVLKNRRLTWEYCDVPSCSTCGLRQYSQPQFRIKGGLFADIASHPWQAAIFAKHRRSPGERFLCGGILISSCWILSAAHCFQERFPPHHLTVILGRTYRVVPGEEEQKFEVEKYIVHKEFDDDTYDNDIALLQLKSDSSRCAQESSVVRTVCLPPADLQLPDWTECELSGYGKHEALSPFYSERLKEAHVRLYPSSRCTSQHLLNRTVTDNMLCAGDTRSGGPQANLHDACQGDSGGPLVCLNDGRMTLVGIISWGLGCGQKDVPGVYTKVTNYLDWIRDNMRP
The target in experiment [11] is T3, Coagulation factor X (Homo sapiens, UniProt P00742). The experiment can be described thus: Inhibition of purified human factor 10a using Suc-Ile-Glu(gammaPip)-GlyArg-pNa-HCl as substrate measured for 5 mins by spectrophotometric assay. The method, boiled down: (§1)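 Purified human factor Xa, substrate Suc-Ile-Glu(γPip)-Gly-Arg-pNA (CS-11(32)) at 411 μM in assay. HEPES pH 8.2. Read at 405 nm for 5 min at 37 °C, duplicate wells.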
T3 sequence (P00742 41-179 limits assumed): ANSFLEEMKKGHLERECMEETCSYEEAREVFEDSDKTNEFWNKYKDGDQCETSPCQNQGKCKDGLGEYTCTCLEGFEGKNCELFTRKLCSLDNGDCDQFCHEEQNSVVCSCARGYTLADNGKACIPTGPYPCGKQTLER
T3 sequence (P00742 235-488 limits assumed): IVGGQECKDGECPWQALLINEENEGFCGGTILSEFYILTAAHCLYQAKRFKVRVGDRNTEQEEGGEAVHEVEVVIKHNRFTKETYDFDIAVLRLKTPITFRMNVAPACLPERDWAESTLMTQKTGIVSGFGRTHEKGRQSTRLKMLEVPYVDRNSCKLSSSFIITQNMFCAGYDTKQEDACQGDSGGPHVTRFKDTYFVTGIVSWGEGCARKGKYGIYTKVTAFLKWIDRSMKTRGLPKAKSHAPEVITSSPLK

The target of experiment [12] is T1, Urokinase-type plasminogen activator. The experiment can be described thus: Slow dissociating inhibition of human uPA using pyro-Glu-Gly-Arg-pNA as substrate assessed as para-nitroaniline release from substrate measured for 5 mins by spectrophotometry based enzyme kinetics assay.
The species named for experiment [13] is Homo sapiens. The experiment can be described thus: Selectivity index, ratio of IC50 for human plasma thrombin to IC50 for human uPA.
Experiment [14] addresses T4, Plasminogen (Homo sapiens, UniProt P00747). Kind of experiment: Inhibition of human plasma plasmin using pyroGlu-Pro-Arg-pNA-HCl as substrate at 100 uM measured for 5 mins by spectrophotometric assay. The format is cell-free. The gist of the method: (§2)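 Plasmin purified from human plasma. Substrate pyroGlu-Pro-Arg-pNA (CS-21(66), Km 400 μM) at 400 μM in assay. HEPES pH 7.0, 37 °C, absorbance at 405 nm followed for 5 min, duplicates.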

The target in experiment [15] is T2, Tissue-type plasminogen activator. Kind of experiment: Inhibition of recombinant human tPA using H-D-Ile-Pro-L-Arg-pNA-2HCl as substrate at 100 uM measured for 5 mins by spectrophotometric assay.
Target sequence in this assay (P00750 36-562 limits assumed): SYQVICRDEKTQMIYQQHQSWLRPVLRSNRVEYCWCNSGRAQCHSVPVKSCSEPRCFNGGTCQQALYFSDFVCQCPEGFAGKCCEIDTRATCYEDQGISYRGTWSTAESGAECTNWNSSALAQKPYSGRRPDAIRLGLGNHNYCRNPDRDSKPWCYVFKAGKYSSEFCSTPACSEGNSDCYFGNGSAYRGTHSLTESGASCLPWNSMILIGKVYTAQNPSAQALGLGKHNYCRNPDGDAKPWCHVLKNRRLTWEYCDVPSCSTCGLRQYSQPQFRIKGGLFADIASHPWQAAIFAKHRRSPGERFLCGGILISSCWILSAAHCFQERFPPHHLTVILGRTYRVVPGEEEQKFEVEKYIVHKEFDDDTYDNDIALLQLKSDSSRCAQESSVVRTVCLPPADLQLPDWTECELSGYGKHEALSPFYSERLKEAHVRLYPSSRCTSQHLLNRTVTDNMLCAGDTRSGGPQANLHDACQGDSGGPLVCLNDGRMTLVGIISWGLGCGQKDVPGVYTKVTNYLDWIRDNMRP
The nature of experiment [16]: Selectivity index, ratio of IC50 for bovine pancreatic trypsin to IC50 for human uPA.
The species named for experiment [17] is Homo sapiens. The experiment can be described thus: Selectivity index, ratio of IC50 for purified human factor 7a to IC50 for human uPA.
Experiment [18] addresses T5, Prothrombin (Homo sapiens, UniProt P00734). Kind of experiment: Inhibition of human plasma thrombin using pyroGlu-Pro-Arg-pNA-HCl as substrate at 100 uM measured for 5 mins by spectrophotometric assay. The format is cell-free. The method, boiled down: (§3)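 Thrombin from human plasma with pyroGlu-Pro-Arg-pNA (CS-21(66), Km 400 μM) at 415 μM in assay. 50 mM HEPES pH 8.2. pNA release at 405 nm over 5 min at 37 °C, in duplicate.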

The target of experiment [19] is T6, Plasma kallikrein (Homo sapiens, UniProt P03952). The experiment can be described thus: Inhibition of human plasma kallikrein using D-Pro-Phe-Arg-pNA-2HCl as substrate at 100 uM measured for 5 mins by spectrophotometric assay. Type of experiment: cell-free. The method, boiled down:
(§4)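 Human plasma kallikrein, chromogenic substrate CS-31(02) (Km 269 μM) at 269 μM in assay. 50 mM HEPES at pH 7.4. Absorbance at 405 nm over 5 min at 37 °C, duplicates.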

In experiment [20] the target is T7, Coagulation factor VII (Homo sapiens) (UniProt P08709).
T7 sequence (whole entry): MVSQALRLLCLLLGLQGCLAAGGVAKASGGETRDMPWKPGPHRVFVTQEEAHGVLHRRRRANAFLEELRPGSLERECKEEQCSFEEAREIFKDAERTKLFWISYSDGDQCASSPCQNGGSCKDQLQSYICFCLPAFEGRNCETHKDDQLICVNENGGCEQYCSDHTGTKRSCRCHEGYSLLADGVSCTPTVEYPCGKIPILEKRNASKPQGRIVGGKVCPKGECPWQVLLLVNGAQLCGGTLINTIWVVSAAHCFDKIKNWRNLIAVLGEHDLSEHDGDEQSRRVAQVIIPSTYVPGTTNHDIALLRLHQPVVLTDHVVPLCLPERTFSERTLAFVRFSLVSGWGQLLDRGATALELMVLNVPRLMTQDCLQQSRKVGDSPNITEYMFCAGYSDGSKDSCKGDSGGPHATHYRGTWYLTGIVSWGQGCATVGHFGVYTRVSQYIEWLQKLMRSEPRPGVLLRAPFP
Kind of experiment: Inhibition of purified human factor 7a using MeSO2-Cha-Abu-Arg-pNA as substrate at 100 uM measured for 5 mins by spectrophotometric assay. The method, boiled down:
(§5)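 Purified human plasma FVIIa with tissue factor (Innovin) present. MeSO2-Cha-Abu-Arg-pNA at 800 μM in assay. Buffer 50 mM HEPES pH 7.5, 100 mM NaCl, 5 mM CaCl2, 0.1% BSA.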

The target of the next experiment is T8, Coagulation factor VII (Homo sapiens, UniProt P08709).
T8 sequence (P08709 whole entry): T7 sequence (whole entry)
The experiment can be described thus: Inhibition of purified human factor 7a using MeSO2-Cha-Abu-Arg-pNA as substrate measured for 5 mins by spectrophotometric assay. The gist of the method:
as §5

Experiment [21] concerns the target T5, Prothrombin. The experiment can be described thus: Inhibition of human plasma thrombin using pyroGlu-Pro-Arg-pNA-HCl as substrate measured for 5 mins by spectrophotometric assay. Type of experiment: cell-free. The gist of the method:
as §3

Experiment [22] deals with T3, Coagulation factor X. The experiment can be described thus: Inhibition of purified human factor 10a using Suc-Ile-Glu(yPip)-GlyArg-pNa-HCl as substrate at 100 uM measured for 5 mins by spectrophotometric assay. The method, boiled down:
as §1

Experiment [23] has as its target T6, Plasma kallikrein. The experiment can be described thus: Inhibition of human plasma kallikrein using D-Pro-Phe-Arg-pNA-2HCl as substrate measured for 5 mins by spectrophotometric assay. Type of experiment: cell-free. The gist of the method:
as §4

The species named for the next experiment is Bos taurus. The experiment can be described thus: Inhibition of bovine pancreatic trypsin using Na-benzoyl-D,L-Arg-pNA-HCl as substrate at 100 uM measured for 5 mins by spectrophotometric assay.
In experiment [24] the target is T4, Plasminogen. The experiment can be described thus: Inhibition of human plasma plasmin using pyroGlu-Pro-Arg-pNA-HCl as substrate measured for 5 mins by spectrophotometric assay. Type of experiment: cell-free. The method, boiled down:
as §2

T4 sequence (P00747 97-580 limits assumed): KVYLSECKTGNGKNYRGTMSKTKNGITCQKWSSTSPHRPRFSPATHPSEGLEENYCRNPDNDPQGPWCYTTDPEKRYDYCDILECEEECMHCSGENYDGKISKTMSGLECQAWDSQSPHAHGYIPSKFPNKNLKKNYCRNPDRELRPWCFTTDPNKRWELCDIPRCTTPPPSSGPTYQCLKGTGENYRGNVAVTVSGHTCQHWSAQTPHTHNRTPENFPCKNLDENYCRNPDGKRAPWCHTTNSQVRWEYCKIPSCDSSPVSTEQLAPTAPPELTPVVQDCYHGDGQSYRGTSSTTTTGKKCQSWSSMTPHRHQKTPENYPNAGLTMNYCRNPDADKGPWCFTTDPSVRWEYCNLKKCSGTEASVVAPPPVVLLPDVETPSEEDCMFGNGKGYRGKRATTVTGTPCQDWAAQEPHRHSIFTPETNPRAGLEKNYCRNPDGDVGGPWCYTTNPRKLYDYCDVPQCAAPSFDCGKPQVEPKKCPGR
T4 sequence (P00747 581-810 limits assumed): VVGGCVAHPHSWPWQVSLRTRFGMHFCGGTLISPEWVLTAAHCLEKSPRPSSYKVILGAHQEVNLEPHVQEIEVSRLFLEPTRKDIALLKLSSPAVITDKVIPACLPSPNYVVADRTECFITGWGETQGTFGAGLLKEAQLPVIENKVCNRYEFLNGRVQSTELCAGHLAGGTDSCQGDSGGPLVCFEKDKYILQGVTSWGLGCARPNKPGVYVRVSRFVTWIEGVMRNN
T6 sequence (P03952 20-390 limits assumed): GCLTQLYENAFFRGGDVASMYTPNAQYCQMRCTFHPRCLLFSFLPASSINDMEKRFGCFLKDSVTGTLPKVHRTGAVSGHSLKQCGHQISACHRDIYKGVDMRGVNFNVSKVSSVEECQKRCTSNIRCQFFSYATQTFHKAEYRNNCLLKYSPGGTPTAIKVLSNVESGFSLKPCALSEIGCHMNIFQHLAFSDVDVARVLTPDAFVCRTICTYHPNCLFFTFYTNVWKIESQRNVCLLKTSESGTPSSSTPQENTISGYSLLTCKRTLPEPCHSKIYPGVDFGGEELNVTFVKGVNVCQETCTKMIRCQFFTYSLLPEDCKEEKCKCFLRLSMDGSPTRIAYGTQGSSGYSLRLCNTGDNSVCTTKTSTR
T6 sequence (P03952 391-638 limits assumed): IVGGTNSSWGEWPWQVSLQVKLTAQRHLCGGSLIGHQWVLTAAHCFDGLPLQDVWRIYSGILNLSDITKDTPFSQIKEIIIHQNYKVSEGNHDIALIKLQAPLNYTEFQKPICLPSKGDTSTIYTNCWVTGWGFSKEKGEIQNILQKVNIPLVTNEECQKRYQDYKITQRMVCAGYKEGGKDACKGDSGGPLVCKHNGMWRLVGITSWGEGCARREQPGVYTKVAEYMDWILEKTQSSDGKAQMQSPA

As to `N=C(N)c1ccc(CNC(=O)[C@H](CO)NC(=O)[C@@H](CO)NS(=O)(=O)Cc2ccccc2)cc1`, the pKi – broadly, the negative decadic logarithm of the Ki, by convention in mol/L – in experiment [1] is 7.70.

Regarding `CCCCNC(=O)c1ccn2c(NCc3ccc(NC(=N)N)cc3)cnc2c1`, the pIC50 (usually the IC50 on a negative log10 scale, so that one unit is a factor of ten) in experiment [2] is less than 4.00; in experiment [3] it was 7.01; in experiment [10], less than 4.00; on Coagulation factor X [11], less than 4.00; on Coagulation factor VII it was less than 4.00; against Prothrombin [21] it was less than 4.00. The pIC50 at Plasma kallikrein [23] and against Plasminogen [24] was less than 4.00 throughout. Moreover, the Ratio IC50 (in the experiment filed under Homo sapiens [4]; in the experiment listed under Homo sapiens [6]; in the experiment filed under Homo sapiens [7]; in the experiment listed under Homo sapiens [8]; in the experiment filed under Homo sapiens [13]; in [16]) was more than 1000 each time. The Ratio IC50 in the experiment listed under Homo sapiens [17] was more than 1000. Also, the inhibition result in [5], in experiment [9] and in experiment [12] was “Active” each time. The inhibition (usually the relative decrease from the control value, in per cent) against Plasminogen [14] is 13.6%; in experiment [15], 8%; at Prothrombin [18], 19.2%; against Plasma kallikrein [19], 2.8%; in experiment [20], 1.4%; at Coagulation factor X [22] it was 41.8%. In the experiment filed under Bos taurus, this compound returned an inhibition of 42.7%.

Take `N=C(N)c1ccc(/C=C2/N=C(c3ccccc3)OC2=O)cc1`: the pIC50 in [2] was 5.50; in [3], 5.06; in [10], 4.16; on Coagulation factor X [11], 5.19; at Prothrombin [21], 4.25; against Plasma kallikrein [23], 5.87. This compound also gave a pIC50 against Plasminogen [24] of 6.47. Moreover, in experiment [20], the inhibition stood at 0%.

For the compound `CCOC(=O)c1ccc(OC(=O)CCCCCNC(=N)N)cc1` [GABEXATE], the pIC50 in [2] is 5.15; in experiment [3] it was 6.37; in [10], 4.81; against Coagulation factor X [11], 5.34; against Prothrombin [21], 6.16; at Plasma kallikrein [23], 5.87. The compound further had a pIC50 at Plasminogen [24] of 5.81.
